Laboratory results from ChEMBL document CHEMBL4152327, “Homopiperazine-rhodamine B adducts of triterpenoic acids are strong mitocans” (Eur J Med Chem, 2018).
pEC50: −log10 of the molar value.

Assays:
A-375 = assay: Cytotoxicity against human A375 cells after 96 hrs by SRB assay; format: functional, cell-based; settings: A-375, 96 h
Method in brief: (§1)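 SRB assay; cells exposed to compound for 96 h. EC50 in µM averaged from three independent experiments, each in triplicate, with 95% confidence interval and mean ± standard mean error. Assay cut-off 30 µM.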

A2780 = assay: Cytotoxicity against human A2780 cells after 96 hrs by SRB assay; format: functional, cell-based; settings: A2780, 96 h; method in brief: as §1
HT-29 = assay: Cytotoxicity against human HT-29 cells after 96 hrs by SRB assay; format: functional, cell-based; settings: HT-29, 96 h; method in brief: as §1
MCF7 = assay: Cytotoxicity against human MCF7 cells after 96 hrs by SRB assay; format: functional, cell-based; settings: MCF7, 96 h; method in brief: as §1
NIH3T3 = assay: Cytotoxicity against mouse NIH/3T3 cells after 96 hrs by SRB assay; format: cell-based; settings: NIH3T3, 96 h; method in brief: as §1
SW-1736 = assay: Cytotoxicity against human SW1736 cells after 96 hrs by SRB assay; format: functional, cell-based; settings: SW-1736, 96 h; method in brief: as §1
[1] = Drug uptake in mitochondria of human A2780 cells at 100 nM after 24 hrs by rhodamine 123 staining-based fluorescence microscopic method; format: ADME; settings: a2780, 24 h, 0.1 µM
Method in brief: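 A2780 cells, about 1·10^6 per 25 cm² flask, grown 24 h, then given fresh medium containing compound for 24 h (blank medium as control). Cells collected, centrifuged at 1200 rpm and 4 °C, washed in PBS, then mixed with Hoechst 33342/Rhodamine 123 solution (10 µg/ml). Incubated 30 min at 37 °C in the dark, washed, and viewed by epifluorescence microscopy.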

[2] = Selectivity index, ratio of EC50 for mouse NIH/3T3 cells to EC50 for human A2780 cells; format: toxicity; settings: NIH/3T3 cells and A2780 cells, read-out: Ratio EC50

SMILES | pEC50 (A-375) | pEC50 (A2780) | pEC50 (HT-29) | pEC50 (MCF7) | pEC50 (NIH3T3) | pEC50 (SW-1736) | Drug uptake [1] | selectivity ratio [2]
CCN(CC)c1ccc2c(-c3ccccc3C(=O)N3CCCN(C(=O)[C@]4(C)[C@@H]5CC[C@]6(C)[C@H](C(=O)C=C7[C@@H]8[C@@H](C)[C@H](C)CC[C@]8(C)CC[C@]76C)[C@@]5(C)CC[C@H]4OC(C)=O)CC3)c3ccc(=[N+](CC)CC)cc-3oc2c1 | 6.29 | 6.35 | 6.30 | 6.41 | 6.40 | – | – | –
C=C(C)[C@@H]1CC[C@]2(C(=O)N3CCCNCC3)CC[C@]3(C)[C@H](CC[C@@H]4[C@@]5(C)CC[C@H](OC(C)=O)C(C)(C)[C@@H]5CC[C@]43C)[C@@H]12 | – | 5.79 | 5.83 | 5.82 | 5.98 | 5.74 | – | –
CC(=O)O[C@H]1CC[C@]2(C)[C@H]3CC=C4[C@@H]5CC(C)(C)CC[C@]5(C(=O)N5CCCNCC5)CC[C@@]4(C)[C@]3(C)CC[C@H]2C1(C)C | 5.64 | 5.64 | 5.89 | 5.82 | 5.91 | 5.49 | – | –
CCN(CC)c1ccc2c(-c3ccccc3C(=O)O[C@H]3CC[C@@]4(C)[C@@H](CC[C@]5(C)[C@@H]4C(=O)C=C4[C@@H]6[C@@H](C)[C@H](C)CC[C@]6(C)CC[C@]45C)[C@@]3(C)C(=O)OCc3ccccc3)c3ccc(=[N+](CC)CC)cc-3oc2c1 | 5.82 | 5.88 | 5.77 | 5.86 | 6.00 | – | – | –
CCN(CC)c1ccc2c(-c3ccccc3C(=O)N3CCCN(C(=O)[C@]45CC[C@@H](C)[C@H](C)[C@H]4C4=CC[C@@H]6[C@@]7(C)CC[C@H](OC(C)=O)C(C)(C)[C@@H]7CC[C@@]6(C)[C@]4(C)CC5)CC3)c3ccc(=[N+](CC)CC)cc-3oc2c1 | 7.40 | 7.70 | 7.40 | 7.52 | 6.85 | 7.40 | – | –
C[C@H]1[C@H](C)CC[C@]2(C)CC[C@]3(C)C(=CC(=O)[C@@H]4[C@@]5(C)CC[C@@H](O)[C@](C)(C(=O)NCc6ccccc6)[C@@H]5CC[C@]43C)[C@H]12 | 4.89 | 5.00 | 4.97 | 5.14 | 5.31 | – | – | –
CC(=O)O[C@H]1CC[C@]2(C)[C@H]3C(=O)C=C4[C@@H]5C[C@@](C)(C(=O)N6CCCNCC6)CC[C@]5(C)CC[C@@]4(C)[C@]3(C)CC[C@H]2C1(C)C | 4.73 | 4.92 | 5.29 | 4.97 | 4.91 | 4.73 | – | –
CC(=O)O[C@H]1CC[C@]2(C)[C@H]3CC=C4[C@@H]5[C@@H](C)[C@H](C)CC[C@]5(C(=O)N5CCCNCC5)CC[C@@]4(C)[C@]3(C)CC[C@H]2C1(C)C | 5.71 | 5.66 | 5.73 | 5.79 | 5.74 | – | – | –
CCN(CC)c1ccc2c(-c3ccccc3C(=O)N3CCCN(C(=O)[C@]45CCC(C)(C)C[C@H]4C4=CC[C@@H]6[C@@]7(C)CC[C@H](OC(C)=O)C(C)(C)[C@@H]7CC[C@@]6(C)[C@]4(C)CC5)CC3)c3ccc(=[N+](CC)CC)cc-3oc2c1.[Cl-] | 7.52 | 8.00 | 7.40 | 7.52 | 6.77 | 7.52 | Active | 17
C[C@H]1[C@H](C)CC[C@]2(C)CC[C@]3(C)C(=CC(=O)[C@@H]4[C@@]5(C)CC[C@@H](O)[C@](C)(C(=O)OCc6ccccc6)[C@@H]5CC[C@]43C)[C@H]12 | 4.61 | 4.52 | 4.54 | 4.58 | < 4.52 | 4.61 | – | –
CCN(CC)c1ccc2c(-c3ccccc3C(=O)O[C@H]3CC[C@@]4(C)[C@@H](CC[C@]5(C)[C@@H]4C(=O)C=C4[C@@H]6[C@@H](C)[C@H](C)CC[C@]6(C)CC[C@]45C)[C@@]3(C)C(=O)NCc3ccccc3)c3ccc(=[N+](CC)CC)cc-3oc2c1 | 6.23 | 6.28 | 6.26 | 6.31 | 6.40 | – | – | –
CCN(CC)c1ccc2c(-c3ccccc3C(=O)O[C@@H]3CC[C@@]4(C)[C@@H](CC[C@]5(C)[C@@H]4C(=O)C=C4[C@@H]6[C@@H](C)[C@H](C)CC[C@]6(C)CC[C@]45C)[C@@]3(C)C(=O)OC)c3ccc(=[N+](CC)CC)cc-3oc2c1 | 6.44 | 6.52 | 6.54 | 6.64 | 6.72 | – | – | –
C=C(C)[C@@H]1CC[C@]2(C(=O)O)CC[C@]3(C)[C@H](CC[C@@H]4[C@@]5(C)CC[C@H](O)C(C)(C)[C@@H]5CC[C@]43C)[C@@H]12 [BETULINIC ACID] | 4.77 | – | – | – | – | 4.74 | – | –
CC(=O)O[C@@H]1CC[C@@]2(C)[C@@H](CC[C@]3(C)[C@@H]2C(=O)C=C2[C@@H]4[C@@H](C)[C@H](C)CC[C@]4(C)CC[C@]23C)[C@@]1(C)C(=O)N1CCCNCC1 | 5.49 | 5.55 | 5.70 | 5.62 | 6.05 | – | – | –
CCN(CC)c1ccc2c(-c3ccccc3C(=O)N3CCCN(C(=O)[C@@]4(C)CC[C@]5(C)CC[C@]6(C)C(=CC(=O)[C@@H]7[C@@]8(C)CC[C@H](OC(C)=O)C(C)(C)[C@@H]8CC[C@]76C)[C@@H]5C4)CC3)c3ccc(=[N+](CC)CC)cc-3oc2c1 | 6.12 | 6.66 | 6.55 | 6.66 | 6.48 | 6.66 | – | –
CC(=O)O[C@@H]1CC[C@@]2(C)[C@@H](CC[C@]3(C)[C@@H]2C(=O)C=C2[C@@H]4[C@@H](C)[C@H](C)CC[C@]4(C)CC[C@]23C)[C@@]1(C)C(=O)NCc1ccccc1 | 4.86 | 4.97 | 4.69 | 5.01 | 4.55 | – | – | –
